# High-throughput results from PubChem.
# SIRT5 block: inhibitors of human sirtuin-5 desuccinylase; actives 1.1% (n = 330,000); Q9NXA8; inhibition, % at 15 µM; Purified SirT5, succinyl-peptide AMC, trypsin-coupled fluorescence; in the data active = inhibition above about 15%; inconclusive = no clear call, values can overlap the other calls
# Target sequence (Q9NXA8 whole entry, looked up): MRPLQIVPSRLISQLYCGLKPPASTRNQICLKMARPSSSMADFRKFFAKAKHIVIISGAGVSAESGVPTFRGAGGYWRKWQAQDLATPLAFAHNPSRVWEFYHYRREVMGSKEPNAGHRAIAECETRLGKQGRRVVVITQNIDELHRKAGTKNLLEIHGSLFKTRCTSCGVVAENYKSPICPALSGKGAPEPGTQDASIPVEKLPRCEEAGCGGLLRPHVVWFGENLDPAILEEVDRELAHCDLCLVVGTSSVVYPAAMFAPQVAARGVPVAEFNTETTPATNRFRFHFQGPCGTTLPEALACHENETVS
# FN deposition inh: fibronectin deposition inhibition. AH1F fibroblasts, Alexa488-fibronectin deposition fluorescence, overnight. inhibition, % at 12.6 µM. actives 0.086% (n = 350,000). AID 743247;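 active = mean inhibition across replicates of 30% or more, regardless of how many single replicates reach that level; inconclusive = mean under 30% yet at least half of replicates reach 30%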
#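 Material: AH1F fibroblasts assembling fluorescent fibronectin matrix; amount: 10000 AH1F cells/well; medium: DMEM, 2% serum; reagent: Alexa488-fibronectin, 24 nM final in well; dosing: single compound dose, delivered by pin transfer; incubation: 1 h adhesion, overnight exposure; detection: fluorescence after three HBSS washes, excitation 485 nm, emission 525 nm; measure: fibronectin deposition inhibition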
# E-sel inducer: induces E-selectin expression in human endothelial cells; HUVEC E-selectin immunofluorescence imaging; normalized: neutral wells 0, TNF-alpha wells 100; activation, % at 7.58 µM; actives 0.37% (n = 260,000); AID 686992;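 active = mean E-selectin-positive cell signal at least 10% of the positive control, reached in at least 60% of replicates, without over 20% cell loss; inconclusive = no rule given, readout overlaps actives, possibly toxicity-flagged; inactive = the rest, including those meeting only one limit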
#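 System: HUVEC / Compound: single concentration / Signal: immunofluorescence imaging / Read-out: percent E-selectin-positive cells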
# C2C12 statin: protects C2C12 myotubes from simvastatin toxicity. ATP luminescence, 48 h; scaled: DMSO 0, geranylgeraniol control 100. rescue of ATP level, % at 7.49 µM. actives 0.78% (n = 330,000);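 active = mean ATP rescue above about 67%, or every replicate alone reaching that limit, limit read from the data, passing the limit was not always enough; inconclusive = no clear call, values can overlap the other calls; inactive = mean under the limit and some replicate under it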;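 also: myotubes were challenged with 10 µM simvastatin during compound exposure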
# rRNA inh HTS: inhibits bacterial ribosomal RNA function over humanized ribosomes; E. coli WT GFP vs humanized-ribosome RFP mutants, fluorescence, 24 h; stronger effect = lower value; DMSO median 0, no signal -100; GFP signal change (wild-type ribosome), % (concentration not given with the values); actives 1.6% (n = 350,000);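 active = significant combined selectivity score with lowered wild-type GFP, culture density cut under 30%, mutant RFP and density less affected; inactive = any of these conditions unmet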
# FGF22 binding-1: shifts melting point of recombinant human FGF22. recombinant FGF22 thermal shift, SYPRO orange fluorescence; percent of sucrose octasulfate shift, DMSO zero. activity (Tm shift, normalised), % at 9.99 µM. actives 1.5% (n = 340,000);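 active = mean Tm shift, scaled 0 neutral to 100 positive control, at about 1.3% or above, every replicate too, limit read from the data; inconclusive = no clear call, values can overlap the other calls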
# Target sequence (Q9HCT0 whole entry, looked up): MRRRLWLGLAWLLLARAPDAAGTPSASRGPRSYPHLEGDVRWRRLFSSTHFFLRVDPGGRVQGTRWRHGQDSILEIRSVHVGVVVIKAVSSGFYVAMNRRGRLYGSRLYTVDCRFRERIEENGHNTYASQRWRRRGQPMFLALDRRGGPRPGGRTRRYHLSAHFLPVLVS
# FGF22 binding-2: binds human FGF22 shifting its melting temperature; recombinant FGF22 thermal shift, SYPRO orange fluorescence; shares compounds with FGF22 binding-1; thermal shift activity, °C (ΔTm) at 38 µM; actives 2% (n = 1,000); AID 720646;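 active = fitted rise in melting shift crosses a set limit at or below the top valid dose tested; inconclusive = flat fit at mid-level activity, or a poor quality fit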
# FGF22 TSA DP: binds human FGF22 shifting its melting temperature. shares compounds with FGF22 binding-1. Thermal shift assay, SYPRO orange, melting temperature shift. Tm shift (activity), % at 38 µM. 50 tested, under 10 active;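 active = compounds whose fitted dose curve of melting temperature shift rises past a set threshold within the tested doses; inconclusive = flat curve at moderate activity, or poor curve fit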
# SYPRO no-protein: compound-only SYPRO artifact for FGF22 binders | shares compounds with FGF22 binding-1 | compound-only SYPRO orange thermal shift counter-screen, no protein | AC50, µM (series often up to 38 µM) | actives 2% (n = 1,000) | AID 743019;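 active = rising signal whose fitted curve reaches the 0.54 level within the top valid dose, showing a melting point, actives reach about 13 µM in these data; inactive = the rest, including activity in the opposite direction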; also: value is where the raw curve crosses a fixed level and not half-maximal
# Hits are given with their value; . = inactive; ? = inconclusive; / = no result given. The list is not random: actives were taken first. Their share in the collection is about 4%.
SMILES,SIRT5 block,FN deposition inh,E-sel inducer,C2C12 statin,rRNA inh HTS,FGF22 binding-1,FGF22 binding-2,SYPRO no-protein,others
C=CCn1c(SCC(=O)NCc2ccco2)nc2ccccc2c1=O,.,.,/,/,.,.,/,/,
Cc1ccc(NC(=O)c2ccc(S(=O)(=O)NCc3cccnc3)cc2)c(C)c1,.,.,/,.,.,1.6,.,.,
Cn1c(=O)c2c(-c3ccccc3)n(-c3cc(Cl)c([N+](=O)[O-])cc3O)cc2n(C)c1=O,.,.,.,.,.,1.6,/,.,
CCCn1nnc(NC(=O)c2ccc(-c3cccc(Cl)c3)o2)n1,/,.,/,/,/,/,/,/,
C[C@H]1CN([C@@H](C)CO)C(=O)c2cc(NS(=O)(=O)c3ccc(Cl)cc3)ccc2O[C@@H]1CN(C)C(=O)Nc1ccc2c(c1)OCO2,.,.,.,?,.,2.5,.,.,
C[C@H](CO)N1C[C@H](C)[C@@H](CN(C)Cc2ccc(C(=O)O)cc2)Oc2cc(/C=C/c3ccccc3)ccc2S1(=O)=O,103.9,/,/,.,/,23.1,.,.,
COc1cccc(C(=O)Nc2ccc3c(c2)OC[C@@H](C)N(CCc2ccccc2)C[C@@H](C)[C@@H](OC)CN(C)C3=O)c1,.,.,.,.,.,.,/,/,
COc1cccc(NC(=O)N(C)C[C@H]2Oc3cc(-c4ccccc4F)ccc3S(=O)(=O)N([C@H](C)CO)C[C@@H]2C)c1,.,.,.,.,.,1.4,.,.,
Cc1ccc(S(=O)(=O)NCc2cccnc2)cc1C,.,.,/,.,.,3.2,.,.,
CCCNC(=O)N1C[C@@H]2[C@H](c3ccccc31)[C@H](CO)N2Cc1ccc(F)cc1,.,/,.,.,.,1.3,.,.,
Cc1ccc(S(=O)(=O)N2C[C@H](O)COC[C@H]3O[C@H](CC(=O)NCc4ccc(Cl)c(Cl)c4)CC[C@@H]32)cc1,.,.,.,.,.,1.4,.,.,FGF22 TSA DP=.
CC1CCCC(C)N1C(=O)c1ccccc1Nc1ccc(SC(F)F)cc1 (stereo not given),/,.,/,.,/,/,/,/,
COc1ccc(C(=O)N/C(=C/c2cccs2)c2nc3ccccc3[nH]2)cc1OC,.,.,/,/,.,.,/,/,
Cc1ccc(C(=O)N2CCN(Cc3ccccc3)CC2)o1,.,.,.,.,.,.,/,/,
C[C@@H]1CN([C@@H](C)CO)C(=O)c2cc(C3=CCCC3)cnc2O[C@H]1CN(C)C(=O)c1ccc(F)cc1,.,/,.,.,.,.,/,/,
O=C(NC1CCCCC1)c1cc(-c2cccc(Cl)c2)on1,.,.,/,.,.,3.9,.,.,
CC(C)CCN1CCN(Cc2ccc3nsnc3c2)CC1CCO (stereo not given),/,.,/,/,/,/,/,/,
CO[C@H](CN(C)S(=O)(=O)c1cccc(Cl)c1)[C@@H](C)CN([C@H](C)CO)S(=O)(=O)c1ccc(Cl)cc1,.,.,.,.,.,.,/,/,
COc1ccc2c(CC(=O)NNC(=O)c3ccc(O)cc3)coc2c1,/,.,.,.,.,1.6,.,.,
COc1ccccc1S(=O)(=O)N[C@H]1CC[C@@H](CCNC(=O)C2CCC2)O[C@@H]1CO,.,/,.,.,.,.,/,/,
COc1ccccc1NC(=O)N[C@@H]1CC[C@H](CCn2cc(-c3ccccc3OC)nn2)O[C@@H]1CO,.,.,.,.,.,1.3,.,.,
Cn1c(=O)c2c(-c3ccccc3)n(-c3cc([N+](=O)[O-])ccc3O)cc2n(C)c1=O,.,.,.,.,.,1.4,.,.,
O=C(Nc1ccc(S(=O)(=O)N2CCOCC2)cc1)c1ccc(F)cc1,.,.,.,.,.,1.4,/,.,FGF22 TSA DP=.
O=C(C[C@H]1C=C[C@H](NS(=O)(=O)c2ccc(F)cc2)[C@@H](CO)O1)NCCN1CCCCC1,.,/,.,.,.,.,/,/,
C[C@@H]1CN([C@@H](C)CO)C(=O)c2cccc(NC(=O)C3CC3)c2O[C@H]1CN(C)S(=O)(=O)c1ccccc1,.,/,.,.,.,.,/,/,
SMILES,SIRT5 block,FN deposition inh,E-sel inducer,C2C12 statin,rRNA inh HTS,FGF22 binding-1,FGF22 binding-2,SYPRO no-protein,others
COc1ccc2[nH]c3c(c2c1)CCN1C(=O)C(CC(=O)NCc2ccco2)C[C@H](C(=O)N2CCCCC2)[C@@]31C (stereo not given in full),.,.,.,.,.,.,/,/,
COc1cccc(NC(=O)CN2CCN(S(=O)(=O)c3ccc(F)cc3)CC2)c1,.,/,/,.,.,28,.,.,
CC(C)NC(=O)Nc1ccc2c(c1)C(=O)N(C)[C@H]1CC[C@H](CC(=O)Nc3ccccc3)O[C@H]1CO2,.,.,.,.,/,.,/,/,
COc1ccc(NC(=O)N(C)C[C@@H]2Oc3ccc(NS(=O)(=O)c4ccc(C)cc4)cc3C(=O)N([C@@H](C)CO)C[C@@H]2C)cc1,/,/,.,.,.,/,/,/,
C[C@@H]1CN([C@@H](C)CO)C(=O)c2cc(-c3cccc(C(=O)N(C)C)c3)cnc2O[C@H]1CN(C)S(=O)(=O)c1cccc(F)c1,.,/,.,.,.,.,/,/,
Cc1cccc(S(=O)(=O)N2C[C@H](O)COC[C@H]3O[C@H](CC(=O)Nc4ccccc4)CC[C@@H]32)c1,.,.,.,.,.,1.8,.,.,
O=C(Cc1ccccn1)N[C@@H]1C=C[C@H](CC(=O)N2CCCCC2)O[C@@H]1CO,.,.,.,.,.,.,/,/,
COC(=O)C1=C(CS(=O)(=O)c2cc(OC)ccc2OC)NC(=O)NC1c1ccc(O)c(OC)c1 (stereo not given),.,.,.,.,.,1.5,.,.,FGF22 TSA DP=.
c1ccc(NCc2ccccn2)cc1,.,.,.,/,.,1.4,.,.,
COc1ccc(-c2cn(CC[C@H]3CC[C@H](NC(=O)Nc4ccc(F)cc4)[C@@H](CO)O3)nn2)cc1,.,.,.,/,.,1.5,.,.,
CCN1C/C(=C/c2cccs2)c2nc3ccccc3c(C(=O)O)c2C1,.,.,.,.,.,1.8,.,.,FGF22 TSA DP=.
C[C@H](CO)N1C[C@H](C)[C@H](CN(C)C(=O)Nc2ccccc2)Oc2ccc(NC(=O)Nc3ccccc3)cc2CC1=O,.,/,.,.,.,1.2,.,.,
Cc1cc(C)c2nc3sc(=Cc4ccc(-c5ccccc5C(=O)O)o4)c(=O)n3c2c1,.,.,.,.,.,.,/,/,
